Compound activity deposited in PubChem BioAssay by several laboratories.
An excerpt weighted towards active compounds, which were near 3.8% of everything screened.
NPY1 pot ag: human NPY-Y1 potentiation or agonism, primary screen. P25929. NPY-Y1 expressing cells, potentiator/agonist activation. activation, % at 3.6 µM. 220,000 compounds, 0.37% hits. AID 1304; in the data active = activation above about 33%, passing the limit was not always enough;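 also: cells stimulated with NPY at EC10 then isoproterenol at EC100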
NPY Y2 blocker: NPY-Y2 (human) receptor antagonism; P49146; NPY-Y2 expressing cells, antagonist mode; inhibition, % at 2.7 µM; 140,000 compounds, 0.99% hits; AID 793; in the data active = inhibition above about 17%
Target sequence (P49146 whole entry, looked up): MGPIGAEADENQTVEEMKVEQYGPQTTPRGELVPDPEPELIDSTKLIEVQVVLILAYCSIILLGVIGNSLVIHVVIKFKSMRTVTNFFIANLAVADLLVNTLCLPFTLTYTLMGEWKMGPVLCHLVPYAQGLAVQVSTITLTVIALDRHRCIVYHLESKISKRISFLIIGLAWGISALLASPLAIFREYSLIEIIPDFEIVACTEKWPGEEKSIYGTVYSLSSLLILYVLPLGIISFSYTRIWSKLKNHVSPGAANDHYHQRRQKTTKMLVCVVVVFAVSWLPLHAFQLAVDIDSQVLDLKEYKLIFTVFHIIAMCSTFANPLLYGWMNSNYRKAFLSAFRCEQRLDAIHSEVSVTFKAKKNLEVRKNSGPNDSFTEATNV
RAM network inh: blocks the yeast RAM network. S. cerevisiae dse1pr::URA3 reporter, 5-FOA growth OD615, 2 d; analog-sensitive cbk1-as2 kinase mutant strain. inhibition, % at 50 µM. 190,000 compounds, 1.8% hits. AID 868;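 active = inhibition above a set limit, 3 SD over mean compound inhibition, cut at about 8.4% in these data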;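 also: inhibition rescues growth on 5-FOA so higher OD means more RAM inhibition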
Insulin prom inh: TRM-6 insulin promoter activity inhibition; TRM-6 cells, insulin promoter-eGFP reporter, imaging; reporter expression induced with tamoxifen; inhibition, % at 2 µM; 130,000 compounds, 0.9% hits; AID 1273;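 active = inhibition above the mean plus 3 SD, with well images judged a real hit on visual review, cut at about 60% in these data, passing the limit was not always enough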
NPY Y1 blocker: NPY-Y1 (human) receptor antagonism. inhibition, % at 3.6 µM. 200,000 compounds, 1% hits. HEK293-CNG Y1 cells, membrane potential fluorescence; NPY at EC95, then isoproterenol;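 active = inhibition above the campaign mean inhibition of all tested compounds plus 3 SD, cut at about 20% in these data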
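Assay system: HEK293 cells with Y1 receptor plus CNG channel | Probe or stimulus: NPY (25 nM), isoproterenol (1 µM), Ro 20-1724 (25 µM) | Timing: Compound incubation 1 h at room temperature, readout 45 min post-stimulation | Measured by: Membrane-potential fluorescent dye readout | Benchmarks: High control isoproterenol alone, low control NPY with isoproterenol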
NPY2 pot ag: potentiates or activates human NPY-Y2 receptor; P49146; cells expressing NPY-Y2, potentiator/agonist read-out; activation, % at 3.6 µM; 220,000 compounds, 0.45% hits; AID 1359; in the data active = activation above about 27%;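 also: cells stimulated with NPY near EC25 plus isoproterenol at EC100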
RAM efflux-def: restores 5-FOA growth of efflux-deficient yeast; 1,200 tested, under 10 active; shares compounds with RAM network inh; max inhibition, %; S. cerevisiae efflux-deficient reporter strain, 5-FOA growth OD615, 2 days; call rule not given here
Numbers stand for hits; i = inactive; nt = no result given.

SMILES | NPY1 pot ag | NPY Y2 blocker | RAM network inh | Insulin prom inh | NPY Y1 blocker | NPY2 pot ag | RAM efflux-def
Cc1cccc(C)c1OCC(O)Cn1c2ccccc2c2ccccc21 (stereo not given) | i | i | 15 | nt | i | i | i
Cc1cc(CN(C)C(=O)CC2C(=O)NCCN2Cc2c(F)cccc2Cl)on1 (stereo not given) | i | nt | nt | nt | nt | i | nt
CCOC(=O)c1ccc(S(=O)(=O)N2CCN(C(=O)c3cc(=O)c4ccccc4o3)CC2)cc1 | i | nt | i | i | i | i | nt
CCOc1cccc(/C=C/c2cc(C(=O)O)c3ccccc3n2)c1OC | i | nt | nt | nt | nt | i | nt
COc1ccc(/C=N/OCC(=O)NC(c2ccccc2)c2ccccc2)c(OC)c1 | i | i | 12 | i | i | i | i
COc1cccc(N/C(SCc2ccccc2C)=C(/C#N)C(=O)NCc2cccs2)c1 | i | i | 20 | i | i | i | i
CCCCC(=O)O[C@H]1CC[C@H]2[C@@H]3CCc4cc(O)ccc4[C@H]3CC[C@]12C | i | i | 14 | i | i | i | i
CCCn1c(=O)c(C(=O)NCc2ccc(OC)c(OC)c2)c(O)c2ccccc21 | i | i | 17 | nt | i | i | i
COc1ccc(CCNC(=O)c2ccc(Cl)cc2Cl)cc1 | i | i | i | i | i | i | nt
CC(Sc1nc2cc([N+](=O)[O-])ccc2n1-c1cccc(C(F)(F)F)c1)C(=O)NC(N)=O (stereo not given) | i | i | i | i | i | i | nt
COc1ccccc1NC(=S)NCCSc1ccc(Cl)cc1 | i | i | i | i | i | i | nt
C/C(=N\N=C(N)N)c1ccc(Cl)c(Cl)c1 | i | nt | i | i | i | i | nt
CC(C)(C)NC(=O)CSCc1c(Cl)cccc1Cl | i | i | i | i | i | i | nt
O=S(=O)(Nc1ccc(N=Nc2ccc(O)c3ccccc23)cc1)c1ccccc1 | 73 | i | 13 | i | i | 62 | i
CCCCNC(=S)Nc1cc([N+](=O)[O-])ccc1C | i | i | i | i | i | i | nt
COc1cccc(N/C(SCc2cccc([N+](=O)[O-])c2)=C(/C#N)C(=O)NCc2cccs2)c1 | i | i | 17 | i | i | i | i
O=C(Cc1ccc(Br)cc1)Nc1cccc(Cl)c1 | i | nt | i | nt | i | i | nt
CNC(=O)c1c2c(nc3ccc(Br)cc13)CCCC2 | i | nt | i | nt | i | i | nt
Cc1ccc(CSCC(=O)NCc2ccco2)cc1 | i | nt | i | i | i | i | nt
Cc1ccc(NC(=O)CCc2nc3ccccc3s2)c(O)c1 | i | nt | i | i | i | i | nt
C=CCNC(=O)/C(C#N)=C/c1ccc(OS(=O)(=O)c2ccc(C)cc2)c(OC)c1 | i | i | 15 | i | i | i | i
Cc1cccc(COCC(CC(C)C)N2CCN(C(=O)c3ccc(C(F)(F)F)cc3)CCC2=O)c1 (stereo not given) | i | i | i | i | i | i | nt
COc1ccc(CC(=O)Nc2cc3oc4ccccc4c3cc2OC)cc1 | i | i | 12 | nt | i | i | i
COc1ccccc1/C=C(\NC(=O)c1ccc(OC)c(OC)c1)C(=O)Nc1cccc([N+](=O)[O-])c1 | i | i | i | i | i | i | nt
Nc1nc(CCl)nc(Nc2cccc3ccccc23)n1 | i | nt | nt | nt | nt | i | nt
SMILES | NPY1 pot ag | NPY Y2 blocker | RAM network inh | Insulin prom inh | NPY Y1 blocker | NPY2 pot ag | RAM efflux-def
O=C(CCC(=O)OCCCC(F)(F)C(F)(F)F)Nc1ccc(Cl)cc1Cl | i | i | 29 | i | i | i | i
CCCn1c(=O)c(C(=O)Nc2ncccc2C)c(O)c2ccccc21 | i | nt | i | nt | i | i | nt
CC(C)Cc1nnc(NC(=O)CSc2nc(O)c(Cc3ccccc3)c(=O)[nH]2)s1 | i | nt | i | nt | i | i | nt
COc1cccc(N/C(SCc2ccccc2Cl)=C(/C#N)C(=O)NCc2cccs2)c1 | i | i | 16 | nt | i | i | i
CC(=O)NCCCc1c[nH]c2ccc(Cl)cc12 | i | i | i | nt | i | i | nt
COc1cccc(N/C(SC)=C(/C#N)C(=O)NCc2cccs2)c1 | i | nt | i | i | i | i | nt
O=C(COC(=O)CCCNC(=O)c1ccc(Cl)cc1)Nc1cc(Cl)c(Cl)cc1Cl | i | i | 42 | i | i | i | i
CCCNS(=O)(=O)c1ccc(CCC(=O)Nc2cc(Cl)ccc2Oc2ccccc2)cc1 | i | i | 12 | nt | i | i | i
